Structures are written as SMILES. Active and inactive are the calls of the source. Cut-off read from the data, not from the text of the source, unless noted: active = inhibition above about 30%; inactive = the rest.

Assay [1] is described as follows: Her2 expression decrease, cell viability multiplex – SKBR3 breast tumor cells, AlphaScreen, ATP viability, primary screen (AID 461;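 active = Her2 level under about 52% in both replicate screens, with viability over 70% of control, limit read from the data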;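 for Her2 level: lower value means less Her2 protein in the cells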;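 for viability: percent of carrier control wells set as 100% viability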). The following applies: SKBR3 Her2 protein level, 18-24 h, measured here: SKBR3 viability, ATP luminescence, at 10 µM. Background: Bead proximity is the source of the signal in Alpha formats.
For assay [2], the target named is Receptor tyrosine-protein kinase erbB-2 (Homo sapiens) (UniProt P04626). The description is as above. The following applies: 18-24 h, at 10 µM, stronger effect = lower value.
Assay [3] can be described thus: reduced viability of SK-BR-3 breast cancer cells – cell-based, 24 h, human, pilot screen (AID 572;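 active = viability at or below 10% of carrier control in both of two separate runs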;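 note: compound exposure lasted between 18 and 24 h rather than exactly 24 h; 100% = carrier-treated control wells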). The following applies: SK-BR-3 viability, CellTiter-Glo luminescence, at 10 µM, stronger effect = lower value. (In general: ATP-based viability assays read luminescence as a measure of living cells.)
Assay [4] can be described thus: HUVEC growth inhibition – cell-based, human, primary screen (AID 575;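 active = viability at or below 30% in both replicate assays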;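 note: 100% = median of untreated cell wells with 0.1% DMSO on each plate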). The settings on record: HUVEC proliferation, CellTiter-Glo luminescence, 72 h; at 10 µM; stronger effect = lower value. In short, it runs like this:
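Material: primary human umbilical vein endothelial cells / Schedule: 72 h exposure, 37 °C, 5% CO2, 30 min RT equilibration / Signal: ATP-based CellTiter-Glo luminescent read / Read-out basis: percent of median DMSO-control luminescence / Control set: 32 DMSO-only cell-control wells (high), 32 MePR drug-control wells (low) per plate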

A short description of assay [5]: H69AR cell proliferation blockers – human, duplicate replicates, primary screen (AID 580;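 active = viability at or under a set limit in both replicates, limit being median viability minus 3 SD, cut at about 48% in these data, passing the limit was not always enough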;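 note: 100% = mean luminescence of untreated wells and 0% = no signal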). The settings on record: H69AR lung tumor cells viability, ATP luminescence, 72 h; at 10 µM; stronger effect = lower value.
Assay [6] can be described thus: MRP1 drug-resistance reversers in H69AR cells – cell-based, doxorubicin co-treatment, pilot screen (AID 601;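 active = viability loss from added drug above about 55%, and viability with drug at most 40%, in both replicates, limit read from the data, passing the limit was not always enough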). The following applies: CellTiter-Glo, 72 h, at 10 µM; for differential viability (reversal): stronger effect = higher value.
The nature of assay [7]: yeast transport mutant growth inhibition pilot in 384-well plates, post-Golgi transport modulator project (AID 636; in the data active = inhibition above about 31%). The following applies: absorbance 615 nm, about 18 h, stronger effect = higher value.
A short description of assay [8]: growth suppression of yeast trafficking mutant, preliminary HTS, modulators of trafficking downstream of Golgi apparatus project, 1536-format plate, OD 615 nm (AID 637). The following applies: yeast transport mutant growth, absorbance 615 nm, 18 h; stronger effect = higher value.
Setting [9] is: H69AR cells + 2 uM doxorubicin, measured here: viability with 2 uM doxorubicin, stronger effect = lower value.
The mark [10] stands for this setting: H69AR cells, compound alone cytotoxicity.

Chain of Receptor tyrosine-protein kinase erbB-2 (Homo sapiens) (P04626 whole entry, looked up): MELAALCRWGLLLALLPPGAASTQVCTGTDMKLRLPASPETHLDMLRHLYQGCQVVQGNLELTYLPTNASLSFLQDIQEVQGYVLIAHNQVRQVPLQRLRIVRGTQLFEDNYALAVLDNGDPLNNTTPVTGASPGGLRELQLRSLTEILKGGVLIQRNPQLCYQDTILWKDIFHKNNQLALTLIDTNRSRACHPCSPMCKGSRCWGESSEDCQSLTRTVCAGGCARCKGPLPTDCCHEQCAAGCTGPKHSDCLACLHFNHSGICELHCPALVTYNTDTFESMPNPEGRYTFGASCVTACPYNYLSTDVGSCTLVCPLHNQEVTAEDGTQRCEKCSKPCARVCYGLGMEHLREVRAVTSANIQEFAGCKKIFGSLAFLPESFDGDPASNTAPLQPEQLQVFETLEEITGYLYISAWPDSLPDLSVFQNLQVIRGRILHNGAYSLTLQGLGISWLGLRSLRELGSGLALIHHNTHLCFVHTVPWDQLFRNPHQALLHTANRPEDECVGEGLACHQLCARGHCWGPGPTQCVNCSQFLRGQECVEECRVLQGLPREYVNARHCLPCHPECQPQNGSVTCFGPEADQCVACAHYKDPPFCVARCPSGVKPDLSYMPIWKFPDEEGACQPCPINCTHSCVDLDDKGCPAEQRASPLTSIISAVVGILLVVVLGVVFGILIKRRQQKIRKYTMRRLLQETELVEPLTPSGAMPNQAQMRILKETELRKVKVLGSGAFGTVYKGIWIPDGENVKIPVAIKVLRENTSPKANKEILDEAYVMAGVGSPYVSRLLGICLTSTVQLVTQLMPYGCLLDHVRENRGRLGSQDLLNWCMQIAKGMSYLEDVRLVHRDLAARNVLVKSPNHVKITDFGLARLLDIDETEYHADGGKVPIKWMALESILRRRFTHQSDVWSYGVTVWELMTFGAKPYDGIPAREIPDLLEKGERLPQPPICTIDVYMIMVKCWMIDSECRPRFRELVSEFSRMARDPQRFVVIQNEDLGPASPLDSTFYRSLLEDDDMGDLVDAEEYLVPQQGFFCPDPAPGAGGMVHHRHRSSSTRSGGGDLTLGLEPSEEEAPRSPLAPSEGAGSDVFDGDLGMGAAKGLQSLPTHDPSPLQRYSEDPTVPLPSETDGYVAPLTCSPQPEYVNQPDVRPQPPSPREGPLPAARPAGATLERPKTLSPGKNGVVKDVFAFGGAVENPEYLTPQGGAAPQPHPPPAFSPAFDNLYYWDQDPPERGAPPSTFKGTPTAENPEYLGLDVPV

What is called viability is a read-out of living cells in per cent, often relative to untreated cells. What is called inhibition is the change of the read-out against control, counted positive when it falls. On to `N#CC1=C(N)SC(N)=C(C#N)C1CCc1ccccc1`, for which the viability in assay [1] is 79.5%; in assay [3], 79.5% (inactive); in assay [4] it was 44.8% (inactive); in assay [5] it was 23.3% (active); in assay [6] (setting [9]) it was 31.9%; in assay [6] (setting [10]), 23.3%. Moreover, in assay [2], the Her2 level is 77.5% (inactive). For the same compound, the differential viability (reversal) in assay [6] (H69AR cells + 2 uM doxorubicin) was -8.65% (inactive). The inhibition is -2.11% (inactive) in assay [7] and -0.36% (inactive) in assay [8].
Regarding `CCC(C)NC(=O)C1(C)CCC(=O)N1Cc1ccccc1OC` (stereo not given), the viability was 100% in assay [1]; 100% (inactive) in assay [3]; 99.8% (inactive) in assay [4]; 95.3% (inactive) in assay [5]; 95% in assay [6] (setting [9]); 95.3% in assay [6] (setting [10]). Moreover, the Her2 level in assay [2] was 95% (inactive). Further, the differential viability (reversal) in assay [6] (H69AR cells + 2 uM doxorubicin) is 0.27% (inactive). For the same compound, the inhibition is -5.07% (inactive) in assay [7] and 1.31% (inactive) in assay [8].
With `CCC1CCCCN1S(=O)(=O)c1ccc(C(=O)Nc2nnc(-c3cccs3)o2)cc1` (stereo not given), the viability in assay [1] was 79.5%; in assay [3], 79.5% (inactive); in assay [4], 3.2% (active); in assay [5], 16.7% (active); in assay [6] (setting [9]), 44.9%; in assay [6] (setting [10]), 16.7%. Also, in assay [2], the Her2 level was 91.5% (inactive). Moreover, in assay [6] (H69AR cells + 2 uM doxorubicin), the differential viability (reversal) was -28.1% (inactive). The inhibition in assay [7] was -8.68% (inactive); in assay [8] it was 9.64% (inactive).
As to `CCOC(=O)C1=C(C)OC(N)=C(C#N)C1c1ccoc1` (stereo not given), the viability is 111% in assay [1]; 111% (inactive) in assay [3]; 88.1% (inactive) in assay [4]; 95.3% (inactive) in assay [5]; 84% in assay [6] (setting [9]); 95.3% in assay [6] (setting [10]). Moreover, the Her2 level in assay [2] was 107% (inactive). In assay [6] (H69AR cells + 2 uM doxorubicin), the differential viability (reversal) was 11.2% (inactive). Besides, the inhibition in assay [7] is 1.04% (inactive); in assay [8], -4.17% (inactive).
As for `O=C(OCc1nnc(-c2ccccc2)o1)C1=COCCO1`, the viability in assay [1] was 100%; in assay [3], 100% (inactive); in assay [4], 101% (inactive); in assay [5] it was 92.1% (inactive); in assay [6] (setting [9]) it was 93%; in assay [6] (setting [10]), 92.1%. Also, the Her2 level in assay [2] was 94% (inactive). Moreover, the differential viability (reversal) in assay [6] (H69AR cells + 2 uM doxorubicin) is -0.965% (inactive). Further, the inhibition in assay [7] is -8.67% (inactive); in assay [8], -1.97% (inactive).
On to `O=C(O)c1cc2nc(-c3ccc(F)cc3)cc(C(F)(F)F)n2n1`, for which the viability in assay [1] is 94%; in assay [3] it was 94% (inactive); in assay [4] it was 82% (inactive); in assay [5], 93.2% (inactive); in assay [6] (setting [9]), 89.2%; in assay [6] (setting [10]) it was 93.2%. Further, the Her2 level in assay [2] was 118% (inactive). For the same compound, the differential viability (reversal) in assay [6] (H69AR cells + 2 uM doxorubicin) is 4% (inactive). Besides, the inhibition in assay [7] is -2.24% (inactive); in assay [8] it was -1% (inactive).
For `CCN(Cc1cc2cc(OC)ccc2[nH]c1=O)C(=O)c1ccncc1`, the viability in assay [1] is 89%; in assay [3], 89% (inactive); in assay [4], 97.8% (inactive); in assay [5], 99.5% (inactive); in assay [6] (setting [9]), 103%; in assay [6] (setting [10]) it was 99.5%. In assay [2], the Her2 level is 100% (inactive). For the same compound, the differential viability (reversal) in assay [6] (H69AR cells + 2 uM doxorubicin) is -3.88% (inactive). In addition, the inhibition in assay [7] was -2.13% (inactive); in assay [8] it was 9.05% (inactive).
Regarding `Cc1cc(NC(=O)CCC(=O)N(CC(=O)NC2CCCC2)Cc2ccc(F)cc2)no1`, the viability is 101% in assay [1]; 101% (inactive) in assay [3]; 88.9% (inactive) in assay [4]; 95.6% (inactive) in assay [5]; 82.7% in assay [6] (setting [9]); 95.6% in assay [6] (setting [10]). Further, the Her2 level in assay [2] is 94% (inactive). For the same compound, the differential viability (reversal) in assay [6] (H69AR cells + 2 uM doxorubicin) is 12.9% (inactive). The inhibition in assay [7] is -5.87% (inactive); in assay [8] it was -5.08% (inactive).
Consider `O=C1C2C3C=CC(C3)C2C(=O)N1Cc1ccccc1` (stereo not given), for which the viability in assay [1] is 93.5%; in assay [3] it was 93.5% (inactive); in assay [4], 116% (inactive); in assay [5], 89.6% (inactive); in assay [6] (setting [9]), 80.3%; in assay [6] (setting [10]), 89.6%. In addition, the Her2 level in assay [2] is 114% (inactive). Also, in assay [6] (H69AR cells + 2 uM doxorubicin), the differential viability (reversal) is 9.27% (inactive). For the same compound, the inhibition is -3.47% (inactive) in assay [7] and 2.95% (inactive) in assay [8].
For the compound `COC(=O)c1cccc(Oc2nc3c(c(=O)n(C)c(=O)n3C)n2C(C)C)c1`, the viability was 80.5% in assay [1]; 80.5% (inactive) in assay [3]; 79.6% (inactive) in assay [4]; 79.6% (inactive) in assay [5]; 101% in assay [6] (setting [9]); 79.6% in assay [6] (setting [10]). For the same compound, the Her2 level in assay [2] was 84% (inactive). Besides, the differential viability (reversal) in assay [6] (H69AR cells + 2 uM doxorubicin) is -20.9% (inactive). In addition, the figures for the inhibition in assay [7] and in assay [8] were -2.93% (inactive) and 2% (inactive), respectively.
Turning to `Cc1nc(SCC(=O)N2CCC(C(N)=O)CC2)n[nH]1`, the viability in assay [1] was 94.5%; in assay [3], 94.5% (inactive); in assay [4], 109% (inactive); in assay [5], 95.5% (inactive); in assay [6] (setting [9]) it was 91.6%; in assay [6] (setting [10]) it was 95.5%. The Her2 level in assay [2] was 108% (inactive). Besides, the differential viability (reversal) in assay [6] (H69AR cells + 2 uM doxorubicin) is 3.98% (inactive). Further, the inhibition in assay [7] was -6.32% (inactive); in assay [8], 1.45% (inactive).
With `COc1ccc(-c2c(C(F)(F)F)oc3c(CN4CCN(C)CC4)c(O)ccc3c2=O)cc1`, the viability was 84.5% in assay [1]; 84.5% (inactive) in assay [3]; 87.9% (inactive) in assay [4]; 102% (inactive) in assay [5]; 103% in assay [6] (setting [9]); 102% in assay [6] (setting [10]). In addition, the Her2 level in assay [2] was 108% (inactive). Further, in assay [6] (H69AR cells + 2 uM doxorubicin), the differential viability (reversal) was -1.1% (inactive). For the same compound, the inhibition is -2.67% (inactive) in assay [7] and -6.03% (inactive) in assay [8].
Regarding `Cc1nc(SCc2ccc(Br)cc2)[nH]c(=O)c1C`, the viability was 83.5% in assay [1]; 83.5% (inactive) in assay [3]; 60.7% (inactive) in assay [4]; 92.1% (inactive) in assay [5]; 82.4% in assay [6] (setting [9]); 92.1% in assay [6] (setting [10]). The Her2 level in assay [2] is 85.5% (inactive). The differential viability (reversal) in assay [6] (H69AR cells + 2 uM doxorubicin) was 9.71% (inactive). Also, the figures for the inhibition in assay [7] and in assay [8] were -5.14% (inactive) and 0.82% (inactive), respectively.
Turning to `COc1ccc2nc(NC(=O)C(NS(=O)(=O)c3cccs3)C(C)C)sc2c1` (stereo not given), the viability was 90.5% in assay [1]; 90.5% (inactive) in assay [3]; 70.7% (inactive) in assay [4]; 92.7% (inactive) in assay [5]; 86.9% in assay [6] (setting [9]); 92.7% in assay [6] (setting [10]). The Her2 level in assay [2] was 77% (inactive). Moreover, in assay [6] (H69AR cells + 2 uM doxorubicin), the differential viability (reversal) was 5.86% (inactive). For the same compound, the inhibition is -2.5% (inactive) in assay [7] and -5.64% (inactive) in assay [8].
`Cc1ccc(CN2C(=O)CCC2C(=O)NC2CCCC2)cc1` (stereo not given): the viability in assay [1] was 132%; in assay [3], 132% (inactive); in assay [4] it was 94.3% (inactive); in assay [5] it was 94.1% (inactive); in assay [6] (setting [9]) it was 95.1%; in assay [6] (setting [10]), 94.1%. Also, the Her2 level in assay [2] is 95.5% (inactive). Further, the differential viability (reversal) in assay [6] (H69AR cells + 2 uM doxorubicin) was -1.04% (inactive). The values for the inhibition in assay [7] and in assay [8] were -6.13% (inactive) and 4.59% (inactive), respectively.

Source of the values: PubChem BioAssay.
